SIAE primary: inhibitors of human sialic acid acetylesterase SIAE. Q9HAT2. SIAE FP-Rh probe binding, fluorescence polarization. inhibition, % at 9.66 µM. actives 0.69% (n = 370,000). AID 1053197;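 active means inhibition above a cutoff: mean of compounds within the control limits plus 3 SD of those, cut at about 17% in these data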
mABHD4 FP: ABHD4 (mouse) inhibition, primary FP screen. inhibition, % at 8.92 µM. purified mABHD4, FP-Rh probe fluorescence polarization. actives 0.54% (n = 370,000);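 active means inhibition exceeding the mean over every tested compound plus 3 SD, cut at about 30% in these data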
Target sequence (Q8VD66 whole entry, looked up): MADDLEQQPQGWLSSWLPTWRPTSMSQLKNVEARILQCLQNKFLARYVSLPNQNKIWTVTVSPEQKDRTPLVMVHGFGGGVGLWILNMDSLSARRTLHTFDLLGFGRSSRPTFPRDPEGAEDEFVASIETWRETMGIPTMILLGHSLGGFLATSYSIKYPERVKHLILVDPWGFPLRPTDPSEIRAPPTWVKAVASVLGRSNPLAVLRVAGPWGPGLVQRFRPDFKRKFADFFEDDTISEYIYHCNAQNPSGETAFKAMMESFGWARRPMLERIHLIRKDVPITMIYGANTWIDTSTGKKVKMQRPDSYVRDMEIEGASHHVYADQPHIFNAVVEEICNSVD
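Test system: mABHD4 protein; Read-out basis: % inhibition; Incubation: 45 min + 60 min at 25 °C; Repeats: single replicate; Technique: fluorescence polarization with parallel and perpendicular emission, 525/598 nm; Compound: 8.92 µM, single dose; Benchmarks: full inhibition S159A mutant plus DMSO, zero as sample-well median.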
HTRA1 inhibitor: blocks human HTRA1 serine peptidase. recombinant HTRA1, FP-rhodamine activity-based probe, fluorescence polarization. inhibition, % at 5.96 µM. Q92743. AID 504803. actives 0.5% (n = 340,000); in the data active means inhibition above about 36%
TCR-CD3 inh: human TCR-CD3 binding inhibition | TAMRA-labeled TCR probe fluorescence, biochemical | actives 0.37% (n = 360,000) | inhibition, % at 9.4 µM | AID 651800;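 further: recombinant mutant TCR 2C K166C tagged with TAMRA read by polarization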
DAGLB inhibitor: diacylglycerol lipase beta (human) inhibition. Q8NCG7. HEK293T DAGLB membrane lysate, EnzChek fluorogenic substrate. inhibition, % at 5.17 µM. actives 0.059% (n = 340,000). AID 504411; in the data active means inhibition above about 34%
BSA TAMRA ctr: interferes with TAMRA-BSA probe, flagging TCR-CD3 hits; TAMRA-labeled BSA probe fluorescence counterscreen; inhibition, % at 9.4 µM; actives 10% (n = 1,200); shares compounds with TCR-CD3 inh; in the data active means inhibition above about 23%
TCR-CD3 inh conf: TCR-CD3 interaction inhibition, confirmation; shares compounds with TCR-CD3 inh; TAMRA-labeled TCR probe fluorescence binding assay; inhibition, % at 9.4 µM; actives 48% (n = 1,200); AID 652036
Large screens that a line does not name were inactive (follow-up assays come after a bar, where shown). An excerpt weighted towards active compounds, which were near 1.6% of everything screened. Unless noted, no stated cut-off is given here; in the data, active means inhibition above about 19%; inactive means the rest.

O=C(CC1SC(=O)NC1=O)Oc1ccc(/C=N/NC(=O)c2ccccc2O)cc1 (stereo not drawn)	TCR-CD3 inh 32 | BSA TAMRA ctr inactive | TCR-CD3 inh conf inactive
O=C(O)c1ccccc1C(=O)Nc1ccc(S(=O)(=O)Nc2nccs2)cc1	TCR-CD3 inh 38 | BSA TAMRA ctr inactive | TCR-CD3 inh conf inactive
COc1ccc(-c2nc3c(c(SCC(=O)Nc4cccc(O)c4)n2)Cc2c(CO)cnc(C)c2O3)cc1	none
CCOc1ccc(Br)cc1S(=O)(=O)Nc1ccc(C(=O)OCC(=O)Nc2ccc(C#N)cc2)cc1	TCR-CD3 inh 33 | BSA TAMRA ctr 26 | TCR-CD3 inh conf 34
CC(C)[C@H](NC(=O)c1ccco1)C(=O)OCC(=O)c1ccc2c(c1)NC(=O)CO2	TCR-CD3 inh 118 | BSA TAMRA ctr inactive | TCR-CD3 inh conf inactive
O=C(NNC(=O)c1ccccc1OCc1ccc(F)cc1)c1ccccc1O	TCR-CD3 inh 25 | BSA TAMRA ctr inactive | TCR-CD3 inh conf 23
COC(=O)[C@]12C[C@H](CC(=O)NCCCN3CCCC3=O)C(=O)N(Cc3ccco3)C1=C[C@H](C(C)C)O[C@@H]2C1CC1	none (no result: HTRA1 inhibitor, TCR-CD3 inh, DAGLB inhibitor)
Cc1ccc(N2CC(O)(c3cccs3)[N+]3=C2CCCC3)cc1 (stereo not drawn)	none
COc1ccc(S(=O)(=O)Nc2cc(C(C)C)c(O)cc2C)cc1	none
COc1cc(/C=N/NC(=O)c2cccc(NC(=O)c3ccccc3C)c2)ccc1O	none
CN(CCCOC(=O)c1occ2ccccc12)C1CN(Cc2cn(Cc3ccccc3Cl)nn2)S(=O)(=O)C1 (stereo not drawn)	none (no result: HTRA1 inhibitor, TCR-CD3 inh, DAGLB inhibitor)
Cc1ccccc1CNC(=O)C1C2C=CC3(CN(Cc4ccccc4)C(=O)C13)O2 (stereo not drawn)	none (no result: HTRA1 inhibitor, TCR-CD3 inh, DAGLB inhibitor)
O=C(NNC(=O)c1ccccc1OCc1ccccc1)c1ccccc1F	none
CN(C(=O)c1cccc(S(=O)(=O)N2CCCC2)c1)C1CCCCC1	TCR-CD3 inh 23 | BSA TAMRA ctr inactive | TCR-CD3 inh conf inactive
Cc1ccc(S(=O)(=O)N(C)[C@H]2C[C@H]3c4[nH]c5c(-c6ccccc6)cccc5c4CCN3C(=O)[C@H]2[C@H](C)O)cc1	none (no result: HTRA1 inhibitor, DAGLB inhibitor)
O=C(NNC(=O)c1ccccc1OCc1ccccc1)c1ccccc1O	TCR-CD3 inh 33 | BSA TAMRA ctr inactive | TCR-CD3 inh conf 19
COC(=O)[C@]12C[C@H](CC(=O)N3CCC(c4ccccc4)CC3)C(=O)N(CCc3ccc(OC)c(OC)c3)C1=C[C@H](COCc1ccccc1)O[C@@H]2C	none (no result: HTRA1 inhibitor, TCR-CD3 inh, DAGLB inhibitor)
CCOC(=O)[C@@H]1CSCCS(=O)(=O)N1C(=O)[C@H](CCSC)NC(=O)OC(C)(C)C	none (no result: HTRA1 inhibitor, DAGLB inhibitor)
COc1ccc(CN2CCC(CNC(=O)Nc3ccc(C)c(F)c3)CC2)cc1	none (no result: HTRA1 inhibitor, TCR-CD3 inh, DAGLB inhibitor)
O=C(Nc1ccc2oc(-c3cccnc3)nc2c1)c1ccc2c(c1)OCCO2	TCR-CD3 inh 27 | BSA TAMRA ctr inactive | TCR-CD3 inh conf inactive
CC(C)C[C@@H]1COc2cc(Br)ccc2S(=O)(=O)N1Cc1cn(Cc2ccc(Cl)cc2)nn1	none (no result: HTRA1 inhibitor, TCR-CD3 inh, DAGLB inhibitor)
Cc1ccc(C(=O)OCC(=O)Nc2ccc(C(N)=O)cc2)s1	TCR-CD3 inh active | BSA TAMRA ctr inactive | TCR-CD3 inh conf inactive
O=C(CCNC(=O)c1ccc(Br)cc1)NNC(=O)c1ccccc1O	TCR-CD3 inh 23 | BSA TAMRA ctr inactive | TCR-CD3 inh conf 20
O=C(CSc1nnc(SCc2ccccc2)s1)N/N=C/c1c[nH]c2ccccc12	none
COC(=O)c1cc2c(c3c4cc(OC)ccc4n(S(=O)(=O)c4ccc(F)cc4)c13)C(=O)N(C)C2	none (no result: HTRA1 inhibitor, DAGLB inhibitor)
COC(=O)C1=C(C(=O)OC)[C@@]2([C@H](Cc3ccc(C)cc3)Nc3ccccc3)C=C[C@@H]1O2	none (no result: HTRA1 inhibitor, TCR-CD3 inh, DAGLB inhibitor)
COc1ccc(CCNC(=O)C(=O)NCC2OCCN2S(=O)(=O)c2ccc(OC)cc2)cc1 (stereo not drawn)	TCR-CD3 inh 49 | BSA TAMRA ctr inactive | TCR-CD3 inh conf inactive
Cc1ccccc1NC1=C/C(=N\S(=O)(=O)c2cccs2)c2ccccc2C1=O	none
COc1ccc(N2CCN(CCCNC(=O)Cc3ccc(C(F)(F)F)cc3)CC2)cc1	none (no result: HTRA1 inhibitor, TCR-CD3 inh, DAGLB inhibitor)
C#CCNC(=O)C[C@@H]1C[C@@]2(C(=O)OC)CC(C)(C)CC=C2N(CCCCCCCC)C1=O	none (no result: HTRA1 inhibitor, DAGLB inhibitor)
Oc1ccc(F)c2cccnc12	none
Cn1c(=O)n(C)c2cc(/C=N/N=C3/NC(=O)C(CC(=O)O)S3)ccc21 (stereo not drawn)	TCR-CD3 inh 41 | BSA TAMRA ctr inactive | TCR-CD3 inh conf 22
O=C(COC(=O)c1ccc(Br)o1)NCCCc1ccccc1	none
COc1ccc(COc2cc(-c3cccc(OC)c3)nc3ccc(NC(=O)c4cccnc4)cc23)cc1	TCR-CD3 inh 38 | BSA TAMRA ctr inactive | TCR-CD3 inh conf 23
c1ccc(-c2nc3ccccc3[nH]2)nc1	none
COc1ccccc1NS(=O)(=O)c1cc(NC(=O)c2ccc(Cl)nc2)ccc1Cl	TCR-CD3 inh 23 | BSA TAMRA ctr inactive | TCR-CD3 inh conf inactive
Nc1nnc(CC(=O)N/N=C\c2cc([N+](=O)[O-])ccc2O)s1	TCR-CD3 inh 36 | BSA TAMRA ctr inactive | TCR-CD3 inh conf 25
COc1ccccc1C(=O)NNC(=O)c1ccc(NC(=O)CC(C)C)cc1	TCR-CD3 inh 31 | BSA TAMRA ctr inactive | TCR-CD3 inh conf 32
Cc1c(C(=O)OCC(=O)Nc2cccc(S(N)(=O)=O)c2)oc2c1ccc1ccccc12	TCR-CD3 inh 25 | BSA TAMRA ctr inactive | TCR-CD3 inh conf inactive
CCN(CC)S(=O)(=O)c1ccc(NC(=O)Nc2cccc(C(F)(F)F)c2)cc1	TCR-CD3 inh 81 | BSA TAMRA ctr 24 | TCR-CD3 inh conf 54
O=C(CSc1nc2ccccc2s1)Nc1ccc2c(c1)oc1ccccc12	TCR-CD3 inh 24 | BSA TAMRA ctr inactive | TCR-CD3 inh conf inactive
CC(C(=O)N1CCCCC1)n1sc2ccccc2c1=O (stereo not drawn)	TCR-CD3 inh 31 | BSA TAMRA ctr inactive | TCR-CD3 inh conf inactive
O=C(O)C1=CC[C@@H](c2ccc(Cl)cc2)N(S(=O)(=O)c2ccc(Cl)cc2)[C@H]1c1ccccc1	TCR-CD3 inh 36 | BSA TAMRA ctr inactive | TCR-CD3 inh conf inactive
COc1ccccc1NS(=O)(=O)c1cccc(NC(=O)Nc2cccc(Cl)c2)c1	TCR-CD3 inh 36 | BSA TAMRA ctr inactive | TCR-CD3 inh conf inactive
C[C@H](CO)N1C[C@H](C)[C@@H](CN(C)C(=O)NC2CCCCC2)Oc2c(NC(=O)C3CCCCC3)cccc2C1=O	none
CC(C)(C)c1ccc(C(=O)Nc2cc(Cl)ccc2C(=O)O)cc1	none (no result: HTRA1 inhibitor, TCR-CD3 inh, DAGLB inhibitor)
Cc1cccc(-c2noc(CCCC(=O)N3CCOCC3)n2)c1	TCR-CD3 inh 37 | BSA TAMRA ctr inactive | TCR-CD3 inh conf inactive
